Results taken from ChEMBL document CHEMBL3994667, “Small Molecule Lysyl Oxidase-like 2 (LOXL2) Inhibitors: The Identification of an Inhibitor Selective for LOXL2 over LOX” (ACS Med Chem Lett, 2017).
The source made the active and inactive calls. The rule behind the calls is not given here.

Assays:
[1] = target: T1, Amine oxidase [copper-containing] 3 (Homo sapiens) (UniProt Q16853); assay: Inhibition of SSAO in human plasma at 30 uM using benzylamine as substrate preincubated for 2 hrs followed by substrate addition measured every 30 secs for 15 minutes by Amplex red dye based fluorescence assay
T1 sequence (whole entry): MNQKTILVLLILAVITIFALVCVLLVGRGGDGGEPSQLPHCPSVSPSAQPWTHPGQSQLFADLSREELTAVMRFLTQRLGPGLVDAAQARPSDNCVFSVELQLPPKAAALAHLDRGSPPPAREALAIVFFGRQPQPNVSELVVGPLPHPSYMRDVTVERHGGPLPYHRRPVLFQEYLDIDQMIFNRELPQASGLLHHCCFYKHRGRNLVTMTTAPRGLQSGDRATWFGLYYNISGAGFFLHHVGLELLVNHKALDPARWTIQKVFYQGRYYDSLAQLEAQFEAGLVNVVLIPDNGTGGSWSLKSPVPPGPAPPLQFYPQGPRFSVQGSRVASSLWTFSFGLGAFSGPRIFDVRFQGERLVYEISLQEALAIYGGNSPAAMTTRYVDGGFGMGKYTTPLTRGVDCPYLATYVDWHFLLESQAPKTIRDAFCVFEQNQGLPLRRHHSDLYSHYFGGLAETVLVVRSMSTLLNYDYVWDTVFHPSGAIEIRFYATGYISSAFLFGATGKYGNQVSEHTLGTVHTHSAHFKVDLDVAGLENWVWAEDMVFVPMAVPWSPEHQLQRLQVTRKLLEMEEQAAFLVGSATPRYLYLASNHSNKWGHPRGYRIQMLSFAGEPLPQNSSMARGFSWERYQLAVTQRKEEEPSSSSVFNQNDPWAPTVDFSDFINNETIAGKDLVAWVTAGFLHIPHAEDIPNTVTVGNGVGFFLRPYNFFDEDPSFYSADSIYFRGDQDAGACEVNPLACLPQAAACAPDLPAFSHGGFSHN

Cytochrome P450 2C9 = Cytochrome P450 2C9 (Homo sapiens, UniProt P11712); assay: Inhibition of CYP2C9 (unknown origin); type: ADME
Sequence of Cytochrome P450 2C9 (P11712 whole entry): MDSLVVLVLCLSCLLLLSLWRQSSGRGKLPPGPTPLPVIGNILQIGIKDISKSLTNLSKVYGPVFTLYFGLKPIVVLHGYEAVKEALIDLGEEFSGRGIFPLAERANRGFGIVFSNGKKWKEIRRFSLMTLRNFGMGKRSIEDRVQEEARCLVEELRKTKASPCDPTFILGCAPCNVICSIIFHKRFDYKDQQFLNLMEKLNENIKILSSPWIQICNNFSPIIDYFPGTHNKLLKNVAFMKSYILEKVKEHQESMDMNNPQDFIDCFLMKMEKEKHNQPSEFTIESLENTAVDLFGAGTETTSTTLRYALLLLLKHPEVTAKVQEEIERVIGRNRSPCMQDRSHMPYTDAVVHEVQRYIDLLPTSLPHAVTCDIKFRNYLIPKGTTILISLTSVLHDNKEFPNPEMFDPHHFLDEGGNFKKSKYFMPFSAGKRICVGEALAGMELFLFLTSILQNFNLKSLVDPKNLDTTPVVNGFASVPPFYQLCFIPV

Cytochrome P450 2D6 = Cytochrome P450 2D6 (Homo sapiens, UniProt P10635); assay: Inhibition of CYP2D6 (unknown origin); type: ADME
Sequence of Cytochrome P450 2D6 (P10635 whole entry): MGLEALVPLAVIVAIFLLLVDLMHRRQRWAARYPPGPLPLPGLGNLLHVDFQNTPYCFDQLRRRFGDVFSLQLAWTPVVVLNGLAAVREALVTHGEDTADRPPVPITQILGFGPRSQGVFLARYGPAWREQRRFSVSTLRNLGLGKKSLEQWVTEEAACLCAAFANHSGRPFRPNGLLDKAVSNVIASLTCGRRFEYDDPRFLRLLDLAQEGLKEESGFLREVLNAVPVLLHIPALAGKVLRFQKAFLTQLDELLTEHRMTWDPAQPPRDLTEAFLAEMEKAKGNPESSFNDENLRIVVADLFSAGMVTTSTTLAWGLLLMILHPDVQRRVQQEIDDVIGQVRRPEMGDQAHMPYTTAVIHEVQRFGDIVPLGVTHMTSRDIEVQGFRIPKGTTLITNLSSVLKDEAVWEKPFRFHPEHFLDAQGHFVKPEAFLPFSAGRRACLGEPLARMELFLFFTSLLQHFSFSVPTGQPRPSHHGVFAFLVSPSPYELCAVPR

Lysyl oxidase homolog 2 [2] = target: T2, Lysyl oxidase homolog 2 (Homo sapiens, UniProt Q9Y4K0); assay: Inhibition of full length recombinant human LOXL2 expressed in CHO cells assessed as reduction in H2O2 production using DAP as substrate preincubated for 2 hrs followed by substrate addition measured every 2 minutes for 50 minutes by Amplex red dye based fluorescence assay
T2 sequence (Q9Y4K0 whole entry): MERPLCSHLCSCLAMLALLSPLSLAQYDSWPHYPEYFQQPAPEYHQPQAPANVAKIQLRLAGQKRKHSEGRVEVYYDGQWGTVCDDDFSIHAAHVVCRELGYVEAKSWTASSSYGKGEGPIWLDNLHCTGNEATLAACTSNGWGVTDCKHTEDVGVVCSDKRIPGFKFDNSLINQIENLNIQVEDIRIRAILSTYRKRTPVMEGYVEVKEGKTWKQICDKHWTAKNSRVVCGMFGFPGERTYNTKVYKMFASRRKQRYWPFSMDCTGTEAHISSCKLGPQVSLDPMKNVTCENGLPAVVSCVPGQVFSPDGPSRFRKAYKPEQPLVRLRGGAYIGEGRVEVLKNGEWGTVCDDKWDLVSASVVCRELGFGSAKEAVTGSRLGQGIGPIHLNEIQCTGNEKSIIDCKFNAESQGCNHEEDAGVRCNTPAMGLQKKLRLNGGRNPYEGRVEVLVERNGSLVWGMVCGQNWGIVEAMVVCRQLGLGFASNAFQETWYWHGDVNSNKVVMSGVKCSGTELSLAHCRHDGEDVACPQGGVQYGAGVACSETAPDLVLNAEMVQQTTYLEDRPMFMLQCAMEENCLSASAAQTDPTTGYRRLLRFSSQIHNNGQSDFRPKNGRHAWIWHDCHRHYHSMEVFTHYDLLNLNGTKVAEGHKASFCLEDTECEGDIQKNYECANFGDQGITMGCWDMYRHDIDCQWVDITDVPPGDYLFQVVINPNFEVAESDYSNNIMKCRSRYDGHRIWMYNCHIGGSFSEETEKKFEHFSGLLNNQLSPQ

Lysyl oxidase homolog 2 [3] = target: T3, Lysyl oxidase homolog 2 (Mus musculus, UniProt P58022); assay: Inhibition of full length recombinant mouse LOXL2 expressed in CHO cells assessed as reduction in H2O2 production using DAP as substrate preincubated for 2 hrs followed by substrate addition measured every 2 minutes for 50 minutes in presence of BSA by Amplex red dye based fluorescence assay; type: cell-based
T3 sequence (P58022 whole entry): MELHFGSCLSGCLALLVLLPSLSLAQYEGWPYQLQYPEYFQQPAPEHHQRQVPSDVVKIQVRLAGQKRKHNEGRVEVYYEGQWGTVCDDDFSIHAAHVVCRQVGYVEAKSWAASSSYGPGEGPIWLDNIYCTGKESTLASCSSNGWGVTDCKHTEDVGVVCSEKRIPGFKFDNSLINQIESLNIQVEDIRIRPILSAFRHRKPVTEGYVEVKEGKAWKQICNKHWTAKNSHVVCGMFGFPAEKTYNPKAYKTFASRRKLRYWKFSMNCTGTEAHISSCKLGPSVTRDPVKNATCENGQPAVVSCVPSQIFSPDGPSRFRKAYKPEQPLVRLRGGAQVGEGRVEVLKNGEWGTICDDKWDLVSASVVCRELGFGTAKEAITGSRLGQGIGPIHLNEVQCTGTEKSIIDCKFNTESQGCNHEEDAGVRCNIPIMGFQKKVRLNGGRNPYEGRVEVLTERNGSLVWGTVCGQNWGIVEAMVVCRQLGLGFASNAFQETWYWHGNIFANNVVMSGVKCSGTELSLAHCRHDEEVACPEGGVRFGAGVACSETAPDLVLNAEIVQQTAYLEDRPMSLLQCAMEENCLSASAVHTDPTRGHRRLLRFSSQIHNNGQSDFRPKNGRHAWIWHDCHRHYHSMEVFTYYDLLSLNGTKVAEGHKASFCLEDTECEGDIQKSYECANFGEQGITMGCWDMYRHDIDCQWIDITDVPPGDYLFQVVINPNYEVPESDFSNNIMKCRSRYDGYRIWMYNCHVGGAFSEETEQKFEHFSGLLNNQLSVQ
How it was run: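 Rodent LOXL2 is tested under the same conditions as the BSA-supplemented assay: conditioned media plus BSA, with DAP as substrate and Amplex Red detection of H2O2. Species are mouse and rat. IC50 is the geometric mean x/÷ geometric standard deviation from 3 determinations.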

- inhibition [1]: inactive
- IC50 (Cytochrome P450 2C9): > 30000 nM
- IC50 (Cytochrome P450 2D6): > 30000 nM
- IC50 (Lysyl oxidase homolog 2 [2]): 126 nM
- IC50 (Lysyl oxidase homolog 2 [3]): 227 nM
Structure (SMILES): NCc1ccnc(Cl)c1
